Assay results: ChEMBL document CHEMBL3120066, “Discovery of a novel class of potent HCV NS4B inhibitors: SAR studies on piperazinone derivatives” (J Med Chem, 2014)

System: Hepatitis C virus
Assay: Antiviral activity against HCV1b infected in clone A and ET-lunet cells assessed as inhibition of viral replication after 4 days by RT-PCR analysis
Format: functional, organism-based, Hepacivirus hominis
Details: genotype 1b, 96 h
In short: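 Run in HCV genotype 1a and 1b replicon cells; each reported value is the mean of n = 2 independent determinations.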

Row | EC90 | EC50 | SMILES
1 | > 10000 nM |  | CC(C)C[C@H]1CN(C(=O)/C=C/c2ccc([N+](=O)[O-])cc2)[C@@H](CC(C)C)C(=O)N1
2 | 760 nM |  | Cc1ccc([C@H]2CN(C(=O)c3cc(-c4ccc(F)cc4)on3)[C@@H](CC(C)C)C(=O)N2)cc1
3 | > 10000 nM |  | CC[C@H]1C(=O)N[C@@H](CC(C)C)CN1C(=O)[C@@H]1C[C@H]1c1ccccc1
4 | 2300 nM |  | CC(C)C[C@H]1CN(C(=O)/C=C/c2ccccc2)[C@@H](CC(C)C)C(=O)N1
5 | 7800 nM |  | CC(C)C[C@H]1CN(C(=O)/C=C/c2ccc(Br)cc2)[C@@H](CC(C)C)C(=O)N1
6 | 2740 nM |  | CC(C)C[C@H]1C(=O)N[C@@H](CN(C)C)CN1C(=O)c1cc(-c2ccc(F)cc2)on1
7 | 1800 nM |  | CC(C)C[C@H]1C(=O)N[C@@H](C(C)(C)C)CN1C(=O)c1cc(-c2ccc(F)cc2)on1
8 | 650 nM |  | CC(C)C[C@H]1CN(C(=O)c2cc(-c3ccc(F)c(F)c3)on2)[C@@H](CC(C)C)C(=O)N1
9 | 680 nM |  | Cc1ccsc1[C@H]1CN(C(=O)c2cc(-c3ccc(F)cc3)on2)[C@@H](CC(C)C)C(=O)N1
10 | 2600 nM |  | CC(C)C[C@H]1CN(C(=O)c2cc(-c3ccc([N+](=O)[O-])cc3)on2)[C@@H](CC(C)C)C(=O)N1
11 | > 10000 nM |  | CC(C)C[C@@H]1CN(C(=O)[C@@H]2C[C@H]2c2ccccc2)[C@@H](CC(C)C)C(=O)N1
12 | 1100 nM |  | CC(C)C[C@H]1CN(C(=O)c2cc(-c3ccccc3)on2)[C@@H](CC(C)C)C(=O)N1
13 | 1540 nM |  | Cc1ccc(-c2cc(C(=O)N3C[C@H](CC(C)C)NC(=O)[C@@H]3CC(C)C)no2)cc1
14 | > 10000 nM |  | CC(C)C[C@H]1CN(C(=O)c2c[nH]c(-c3ccccc3)n2)[C@@H](CC(C)C)C(=O)N1
15 | 26 nM |  | CC(C)C[C@H]1C(=O)N[C@@H](c2ccsc2)CN1C(=O)c1cc(-c2ccc(F)cc2)on1
16 | 1500 nM |  | CC(C)C[C@H]1CN(C(=O)/C=C/c2ccc(F)cc2)[C@@H](CC(C)C)C(=O)N1
17 | 1350 nM |  | COc1ccc(-c2cc(C(=O)N3C[C@H](CC(C)C)NC(=O)[C@@H]3CC(C)C)no2)cc1
18 | 390 nM |  | CSCC[C@H]1CN(C(=O)c2cc(-c3ccc(F)cc3)on2)[C@@H](CC(C)C)C(=O)N1
19 | 290 nM |  | CC(C)C[C@H]1CN(C(=O)c2cc(-c3ccc(Cl)cc3)on2)[C@@H](CC(C)C)C(=O)N1
20 | 240 nM |  | CSC[C@H]1CN(C(=O)c2cc(-c3ccc(F)cc3)on2)[C@@H](CC(C)C)C(=O)N1
21 | 190 nM |  | CC(C)C[C@H]1C(=O)N[C@@H](C2CCCCC2)CN1C(=O)c1cc(-c2ccc(F)cc2)on1

Row | EC90 | EC50 | SMILES
22 | 3300 nM |  | CC(C)C[C@H]1CN(C/C=C/c2ccccc2)[C@@H](CC(C)C)C(=O)N1
23 | 680 nM |  | CC(C)C[C@H]1CN(C(=O)c2cc(-c3ccc(F)cc3F)on2)[C@@H](CC(C)C)C(=O)N1
24 | 3200 nM |  | CC(C)C[C@H]1CN(C(=O)C#Cc2ccccc2)[C@@H](CC(C)C)C(=O)N1
25 | 100 nM |  | CCC[C@H]1CN(C(=O)c2cc(-c3ccc(F)cc3)on2)[C@@H](CC(C)C)C(=O)N1
26 | 1530 nM |  | CC(C)C[C@H]1CN(C(=O)c2cc(-c3ccc(C#N)cc3)on2)[C@@H](CC(C)C)C(=O)N1
27 | > 10000 nM |  | CC(C)C[C@H]1CN(C(=O)c2cccc(-c3ccccc3)c2)[C@@H](CC(C)C)C(=O)N1
28 | 1400 nM |  | CC(C)C[C@H]1CN(C(=O)c2noc(-c3ccccc3)n2)[C@@H](CC(C)C)C(=O)N1
29 | 2000 nM |  | CC(C)C[C@H]1C(=O)N[C@@H](CC(C)(C)C)CN1C(=O)c1cc(-c2ccc(F)cc2)on1
30 | 530 nM |  | CCCC[C@H]1CN(C(=O)c2cc(-c3ccc(F)cc3)on2)[C@@H](CC(C)C)C(=O)N1
31 | > 10000 nM |  | CC(C)C[C@H]1C(=O)N[C@@H](c2ncco2)CN1C(=O)c1cc(-c2ccc(F)cc2)on1
32 | > 10000 nM |  | CC(C)C[C@H]1CN(C(=O)c2cn(-c3ccccc3)cn2)[C@@H](CC(C)C)C(=O)N1
33 | > 10000 nM |  | CC(C)C[C@H]1CN(C(=O)c2coc(-c3ccccc3)n2)[C@@H](CC(C)C)C(=O)N1
34 | > 10000 nM |  | CC(C)C[C@H]1CN(C(=O)[C@@H]2C[C@H]2c2ccccc2)[C@@H](CC(C)C)CN1
35 | > 10000 nM |  | CC[C@H](C)[C@H]1CN(C(=O)[C@@H]2C[C@H]2c2ccccc2)[C@@H](CC(C)C)C(=O)N1
36 | 8800 nM |  | CC(C)C[C@H]1CN(C(=O)[C@@H]2C[C@H]2c2ccccc2)[C@@H](CC(C)C)C(=O)N1C
37 | 7250 nM |  | CC(C)C[C@H]1C(=O)N[C@@H](CC(C(F)(F)F)C(F)(F)F)CN1C(=O)c1cc(-c2ccc(F)cc2)on1
38 | 4 nM |  | CC(C)C[C@H]1C(=O)N[C@@H](c2ccsc2Cl)CN1C(=O)c1cc(-c2ccc(F)cc2)on1
39 | 180 nM |  | Cc1ccc([C@H]2CN(C(=O)c3cc(-c4ccc(F)cc4)on3)[C@@H](CC(C)C)C(=O)N2)s1
40 | 9700 nM |  | CC(C)C[C@H]1CN(C(=O)/C=C/c2ccccc2Cl)[C@@H](CC(C)C)C(=O)N1
41 | 8100 nM |  | CC(C)C[C@H]1CN(C(=O)/C=C/c2ccc(C(F)(F)F)cc2)[C@@H](CC(C)C)C(=O)N1
42 | > 10000 nM |  | CC(C)C[C@H]1CN(C(=O)c2cc(-c3ccccc3)[nH]n2)[C@@H](CC(C)C)C(=O)N1

Row | EC90 | EC50 | SMILES
43 | 690 nM |  | CC(C)C[C@H]1C(=O)N[C@@H](C2CCC2)CN1C(=O)c1cc(-c2ccc(F)cc2)on1
44 | 450 nM |  | CC(C)C[C@H]1C(=O)N[C@@H](CC2CC2)CN1C(=O)c1cc(-c2ccc(F)cc2)on1
45 | 680 nM |  | CC(C)C[C@H]1C(=O)N[C@@H](c2ccc[nH]2)CN1C(=O)c1cc(-c2ccc(F)cc2)on1
46 | 170 nM |  | CC(C)C[C@H]1C(=O)N[C@@H](C(C)C)CN1C(=O)c1cc(-c2ccc(F)cc2)on1
47 | > 7900 nM |  | CC(C)C[C@H]1CN(C(=O)c2csc(-c3ccccc3)n2)[C@@H](CC(C)C)C(=O)N1
48 | 710 nM |  | CC[C@H]1CN(C(=O)c2cc(-c3ccc(F)cc3)on2)[C@@H](CC(C)C)C(=O)N1
49 | > 10000 nM |  | CC(C)C[C@H]1CN(C(=O)[C@@H]2C[C@H]2c2ccccc2)[C@H](CC(C)C)C(=O)N1
50 | 900 nM |  | CCC[C@H]1CN(C(=O)[C@@H]2C[C@H]2c2ccccc2)[C@@H](CC(C)C)C(=O)N1
51 | > 5800 nM |  | CC(C)C[C@H]1CN(C(=O)c2ccc(-c3ccccc3)o2)[C@@H](CC(C)C)C(=O)N1
52 | > 10000 nM |  | COC[C@H]1CN(C(=O)c2cc(-c3ccc(F)cc3)on2)[C@@H](CC(C)C)C(=O)N1
53 | 5300 nM |  | Cc1ccc(/C=C/C(=O)N2C[C@H](CC(C)C)NC(=O)[C@@H]2CC(C)C)cc1
54 | > 10000 nM |  | CC(C)C[C@H]1CN(C(=O)/C=C\c2ccccc2)[C@@H](CC(C)C)C(=O)N1
55 |  | 1.7 nM | CCc1cc2c(cc1F)c(C#N)c(-c1ccc(S(=O)(=O)N[C@@H](C)C(F)(F)F)cn1)n2-c1ncccn1
56 | 130 nM |  | CC(C)C[C@H]1CN(C(=O)c2cc(-c3ccc(F)cc3)on2)[C@@H](CC(C)C)C(=O)N1
57 | > 10000 nM |  | CC(C)C[C@H]1C(=O)N[C@@H](c2nccs2)CN1C(=O)c1cc(-c2ccc(F)cc2)on1
58 | > 10000 nM |  | CC[C@@H](C)[C@H]1CN(C(=O)c2cc(-c3ccc(F)cc3)on2)[C@@H](CC(C)C)C(=O)N1
59 | 2750 nM |  | CC(C)C[C@H]1C(=O)N[C@@H](c2ccc(C(F)(F)F)cc2)CN1C(=O)c1cc(-c2ccc(F)cc2)on1
60 | 470 nM |  | CC(C)C[C@H]1CN(C(=O)c2cc(-c3ccc(Br)cc3)on2)[C@@H](CC(C)C)C(=O)N1
61 | 1600 nM |  | CC(C)C[C@H]1CN(C(=O)/C=C/c2ccc(Cl)cc2)[C@@H](CC(C)C)C(=O)N1
62 | 470 nM |  | CC(C)C[C@H]1C(=O)N[C@@H](C2CCOCC2)CN1C(=O)c1cc(-c2ccc(F)cc2)on1
